KCNK3 block = human KCNK3 channel inhibition, primary screen. AID 602410. CHO-KCNK3 thallium flux, FluxOR fluorescence; hits give low values. 340,000 tested, 0.84% active. B-score at 10 µM;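 active means B-score under library mean minus 4 SD, starting fluorescence ratio at most library mean plus 5 SD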;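 further: more negative B-score means stronger inhibition of thallium flux through KCNK3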
Target sequence (O14649 whole entry, looked up): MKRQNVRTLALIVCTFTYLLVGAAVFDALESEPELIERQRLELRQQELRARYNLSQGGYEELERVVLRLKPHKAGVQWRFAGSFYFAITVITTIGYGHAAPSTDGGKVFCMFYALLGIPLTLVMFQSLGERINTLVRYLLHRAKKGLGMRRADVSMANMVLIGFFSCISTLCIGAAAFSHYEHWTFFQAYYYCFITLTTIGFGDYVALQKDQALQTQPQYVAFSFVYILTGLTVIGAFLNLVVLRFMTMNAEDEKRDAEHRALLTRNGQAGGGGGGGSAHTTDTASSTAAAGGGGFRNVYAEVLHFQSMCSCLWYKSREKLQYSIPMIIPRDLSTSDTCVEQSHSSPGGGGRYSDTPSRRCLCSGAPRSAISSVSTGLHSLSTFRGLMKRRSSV
hERG rescue = hERG (human) protection from proarrhythmic block; activation (rescue from dofetilide block), less the hit threshold, % at 10 µM; CHO-hERG, FluxOR thallium flux, dofetilide IC70 present; 310,000 tested, 0.51% active;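 active means activation above the mean of controls blocked by dofetilide plus 5 SD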;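 further: thallium influx through hERG after potassium depolarization seen as dye fluorescence rise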
KCNQ1 pot = human KCNQ1 channel potentiation or activation; 310,000 tested, 0.35% active; P51787; CHO-K1 KCNQ1, thallium flux FluxOR fluorescence; hits give high values; B-score at 10 µM;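 active means fluorescence ratio B-score, a plate-corrected score, at least three library SD, with initial intensity B-score within 5 SD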
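Schedule – 37 °C overnight plating, 90-min dark dye load, 20-min compound pretreatment · System – stable KCNQ1 CHO-K1 line · Probe or stimulus – thallium- and potassium-containing depolarizing buffer · Measured by – kinetic FluxOR fluorescence, 10 s baseline plus 110 s post-stimulus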
KCNQ1 block = blocks the human KCNQ1 potassium channel; P51787; 310,000 tested, 1.3% active; B-score at 10 µM; CHO-K1 KCNQ1, FluxOR thallium flux fluorescence; hits give high values; AID 2642;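 active means compounds whose thallium flux B-score, printed positive for inhibition, exceeds three library SD while starting fluorescence stays within three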;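 further: channel opened by potassium depolarization with thallium stimulus after 20 min compound exposure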
KCNK9 inh = inhibitors of human KCNK9 two-pore domain potassium channel; Q9NPC2; 310,000 tested, 1.2% active; HEK293 KCNK9, FluxOR thallium flux fluorescence; hits give low values; B-score at 10 µM;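 active means ratio B-score over 3 SD below the library mean, with starting fluorescence within 5 SD of its mean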;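 further: negative B-score means less thallium flux so channel inhibition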
Cl transport mod = modulates chloride dependent transport by human KCC2; 190,000 tested, 2.2% active; Q9H2X9; B-score of Tl+ flux slope (higher = more flux/activation; lower = inhibition) at 10 µM; KCC2 cells, thallium flux FluoZin-2 fluorescence;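 active means thallium flux slope and its plate-corrected score both differing from the plate sample mean at a set confidence after two filtering rounds, in either direction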;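 further: slope of fluorescence scaled to starting intensity during 10 to 20 s after thallium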
KCC2 secondary = KCC2 (human) modulation, secondary assay. shares compounds with Cl transport mod. HEK293-KCC2, thallium flux, FluoZin2 fluorescence; hits give high values. normalised thallium flux (F/F0 slope) at 10 µM. 3,700 tested, 15% active. AID 1713;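 active means thallium flux slope above the same plate's solvent-only control mean plus 3 SD; inconclusive means the two replicate wells disagree; inactive means no significant difference from solvent-only control wells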
KCC2 bumet counter = thallium flux persisting under bumetanide in KCC2 cells, counter-screen secondary assay. shares compounds with Cl transport mod. HEK293-KCC2 + bumetanide/ouabain, thallium flux FluoZin2; hits give high values. normalized thallium flux at 10 µM. 3,700 tested, 49% active. AID 1714;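 active means thallium entry rate above the same plate's blocked-transporter control wells by more than 3 SD; inconclusive means the two repeat wells disagree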;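 further: raw slope of fluorescence over initial fluorescence between 10 and 20 s after thallium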
KCC2 sec2 = confirmation of human KCC2 transport modulators; HEK293-KCC2, thallium flux FluoZin2 fluorescence; actives lie on both sides; F/F0 rise rate, 10–20 s post-thallium; shares compounds with Cl transport mod; normalized thallium flux at 10 µM; 3,700 tested, 23% active; AID 1715;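 active means thallium flux slope more than 3 SD above or below the plate's solvent-only control mean, mostly below; inconclusive means the two repeat wells disagreed; inactive means no significant shift from solvent-only controls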;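 further: raw slope with 0.1% DMSO as baseline and bumetanide as block control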
HEK counter1 = counter-screen for KCC2 modulators: effect in parental HEK293 cells; thallium flux FluoZin2, ouabain; baseline-ratio fluorescence slope, 10–20 s after thallium; thallium flux rate (normalised fluorescence) at 10 µM; 3,700 tested, 46% active; shares compounds with Cl transport mod;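 active means thallium flux rate significantly above the same plate's solvent-only control wells, beyond their mean plus 3 SD; inconclusive means the two replicate wells gave conflicting results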
KCC2 retest ouab = modulates human KCC2 on retest with ouabain | shares compounds with Cl transport mod | HEK293-KCC2, thallium flux FluoZin2 fluorescence; bidirectional: low = inhibitor, high = activator | raw Tl+ flux slope (below DMSO = inhibition, above = activation) at 10 µM | 3,700 tested, 48% active | AID 1717;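 active means thallium flux slope beyond 3 SD from same-plate DMSO control mean in most replicates, usually higher, sometimes lower; inconclusive means repeat tests gave conflicting results; inactive means no significant difference from controls in most replicates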;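 further: slope of initial-normalized fluorescence between seconds 10 and 20 after thallium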
HEK293 Tl flux2 = counter-screen for KCC2 modulators: effect in parental HEK293 cells; thallium flux slope at 10 µM; thallium flux FluoZin-2 fluorescence slope; shares compounds with Cl transport mod; 3,700 tested, 33% active;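 active means thallium flux slope above the same plate's solvent-control mean plus 3 SD in both duplicate wells; inconclusive means duplicate wells that disagreed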;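 further: run without ouabain in cells lacking the KCC2 cotransporter; slope of fluorescence scaled to its starting value between 10 and 20 s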
* marks the source's active call; other numbers are inactive results; i = inactive; u = inconclusive; x = no result shown. The list is not random: actives were taken first. Their share in the collection is about 4.1%.

SMILES	KCNK3 block	hERG rescue	KCNQ1 pot	KCNQ1 block	KCNK9 inh	Cl transport mod	KCC2 secondary	KCC2 bumet counter	KCC2 sec2	HEK counter1	KCC2 retest ouab	HEK293 Tl flux2
CC(C)NC(=O)C1CCN(C(=O)C(C(=O)c2ccccc2)n2cc(Cl)ccc2=O)CC1 (stereo not given)	i	-6	i	i	i	-4.3*	0.0098	u	0.036	0.0096*	0.024	u
CC(C)Cc1cc(C(=O)Nc2sc3c(c2C#N)CCCC3)no1	i	-5	i	i	i	4.1*	0.012	0.019*	0.037	u	u	u
CCOC(=O)C1=C(C)NC(C)=C(C(=O)OCC)C1C(=O)OCC(=O)NCc1ccco1	i	x	x	x	x	x	x	x	x	x	x	x
Cc1noc(C)c1COc1ccc(C(=O)OCC(=O)NC2CCCCC2C)cc1 (stereo not given)	i	x	x	x	x	0.82	0.009	0.0055	0.033	0.008	0.018	u
Cc1noc(C)c1CSc1ncnc2sc3c(c12)CCCCC3	i	35*	11*	i	i	78*	0.033*	0.16*	u	0.078*	0.11*	0.028*
O=C(NCc1cccs1)C1CC(=O)N(Cc2ccccc2)C1 (stereo not given)	i	x	x	x	x	x	x	x	x	x	x	x
COCCNC(=O)CSc1ncnc2sc(-c3ccccc3)cc12	i	-1	i	i	i	7.5*	0.016	0.021*	0.032	0.014*	0.022*	0.017*
O=C(N1CCOCC1)n1nnc2ccccc21	i	-3	i	i	i	7.5*	0.0066	u	0.027	0.0078	0.019	0.01
Cc1cc2cc(CNC(=O)C(C)Oc3ccccc3)ccc2n1C (stereo not given)	i	-9	i	i	i	0.28	x	x	x	x	x	x
Cc1cc(NC(=O)CSc2nnc(-c3ccccc3F)n2N)no1	i	x	x	x	x	x	x	x	x	x	x	x
Cc1ccc(C2=NC3(CCCC3)NC2=S)cc1	i	-4	i	i	i	5.6*	0.011	0.019*	0.03	0.011*	0.024	u
O=C(Nc1ccc2[nH]c(=S)sc2c1)Nc1ccccc1F	i	11*	15*	i	i	23*	0.0062	0.034*	u	0.019*	0.033*	0.021*
O=C(OCCCCN1C(=O)c2ccccc2C1=O)c1n[nH]c2ccccc12	i	-21	i	i	i	-2.9*	0.0048	0.0067*	0.028	u	u	0.01
CCOC(=O)c1cc2c(ccn2C)n1CC(=O)N1CCC(Cc2ccccc2)CC1	i	-9	i	i	i	-5.9*	0.011	0.0057	u	0.0079	0.016*	0.012
O=C(N/N=C/c1ccc(-n2ccnc2)cc1)c1cccs1	i	-2	i	i	i	x	x	x	x	x	x	x
O=C(CCc1ccccc1)NC(=S)Nc1cccc(Br)c1	i	-4	i	i	i	4.8*	0.0082	0.011*	0.029	0.0086*	u	0.0096

Bioassay records deposited in PubChem BioAssay by several laboratories.
